Measurements as given in ChEMBL document CHEMBL4834423, “Discovery of AG-270, a First-in-Class Oral MAT2A Inhibitor for the Treatment of Tumors with Homozygous MTAP Deletion” (J Med Chem, 2021).

Assays:
[1] = Oral bioavailability in dog at 5 mg/kg; assay type: ADME, organism-based, Canis lupus familiaris; conditions: in vivo
[2] = system: KP-4; assay: Anticancer activity in MTAP-null human KP-4 cells xenografted mouse model assessed as tumor growth inhibition at 10 mg/kg, po qd treated for 38 days relative to control; assay type: functional; conditions: KP-4, po, 912 h, time 38 day, read-out: TGI
Outline: (§1)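 Subcutaneous KP4 MTAP-null xenograft mice, 12 per arm (60 animals), dosed orally once daily on days 24−38 at 10−200 mg/kg. Tumor SAM levels and plasma compound exposure were monitored; plasma sampled up to 24 h after the last dose. Mean tumor volume and body weight change were tracked; error bars are SEM.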

[3] = Protein binding in monkey plasma assessed as unbound fraction; assay type: ADME, cell-free, Macaca mulatta; conditions: rhesus monkey
[4] = target: Cytochrome P450 2D6 (Homo sapiens, UniProt P10635); assay: Inhibition of CYP2D6 (unknown origin) assessed as inactivation relative to control; assay type: ADME
Cytochrome P450 2D6, sequence (P10635 whole entry): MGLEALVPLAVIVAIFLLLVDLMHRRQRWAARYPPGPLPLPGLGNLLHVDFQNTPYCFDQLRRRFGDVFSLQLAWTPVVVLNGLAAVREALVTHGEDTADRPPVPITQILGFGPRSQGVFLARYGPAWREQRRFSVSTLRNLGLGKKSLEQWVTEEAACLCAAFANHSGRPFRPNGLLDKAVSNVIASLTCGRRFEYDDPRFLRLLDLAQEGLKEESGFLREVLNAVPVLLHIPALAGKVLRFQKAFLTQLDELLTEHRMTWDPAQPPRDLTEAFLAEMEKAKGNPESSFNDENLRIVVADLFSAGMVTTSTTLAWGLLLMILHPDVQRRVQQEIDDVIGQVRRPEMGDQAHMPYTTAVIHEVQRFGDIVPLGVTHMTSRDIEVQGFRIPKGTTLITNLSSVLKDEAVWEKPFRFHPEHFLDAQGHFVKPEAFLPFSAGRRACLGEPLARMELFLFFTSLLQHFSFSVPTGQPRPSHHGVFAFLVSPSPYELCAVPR

[5] = system: KP-4; assay: Anticancer activity in MTAP-null human KP-4 cells xenografted mouse model assessed as inhibition of SAM production at 30 mg/kg, po qd treated for 38 days relative to control; assay type: functional; conditions: KP-4, po, 912 h, time 38 day; outline: as §1
[6] = target: T1, Cytochrome P450 3A4 (Homo sapiens, UniProt P08684); assay: Inhibition of CYP3A4 (unknown origin); assay type: ADME
T1 sequence (P08684 whole entry): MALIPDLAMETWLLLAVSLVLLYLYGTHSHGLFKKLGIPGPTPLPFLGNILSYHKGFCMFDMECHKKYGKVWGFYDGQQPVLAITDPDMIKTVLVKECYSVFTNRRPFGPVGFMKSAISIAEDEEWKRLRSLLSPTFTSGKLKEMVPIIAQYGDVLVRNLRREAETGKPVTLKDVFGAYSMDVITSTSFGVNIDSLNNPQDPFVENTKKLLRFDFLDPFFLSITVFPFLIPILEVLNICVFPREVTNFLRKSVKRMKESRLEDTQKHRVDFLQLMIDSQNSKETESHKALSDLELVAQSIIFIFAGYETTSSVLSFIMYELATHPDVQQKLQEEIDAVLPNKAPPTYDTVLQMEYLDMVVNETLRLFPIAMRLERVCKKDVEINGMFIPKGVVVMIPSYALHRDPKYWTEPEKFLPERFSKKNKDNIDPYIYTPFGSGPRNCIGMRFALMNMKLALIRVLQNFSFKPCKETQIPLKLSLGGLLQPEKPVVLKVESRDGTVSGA

[7] = target: T1, Cytochrome P450 3A4; assay: Inhibition of CYP3A4 (unknown origin) assessed as inactivation relative to control; assay type: ADME
[8] = cells; conditions: Homo sapiens, HCT-116, 72 h
[9] = Protein binding in rat plasma assessed as unbound fraction; assay type: ADME, cell-free
[10] = system: HCT-116; assay: cells; conditions: Homo sapiens, HCT-116, 96 h
[11] = target: T2, PXR (NR1I2) (Homo sapiens, UniProt O75469); assay: Transactivation of PXR in human HepG2 cells relative to rifampicin; assay type: cell-based; conditions: read-out: Activity
T2 sequence (O75469 whole entry): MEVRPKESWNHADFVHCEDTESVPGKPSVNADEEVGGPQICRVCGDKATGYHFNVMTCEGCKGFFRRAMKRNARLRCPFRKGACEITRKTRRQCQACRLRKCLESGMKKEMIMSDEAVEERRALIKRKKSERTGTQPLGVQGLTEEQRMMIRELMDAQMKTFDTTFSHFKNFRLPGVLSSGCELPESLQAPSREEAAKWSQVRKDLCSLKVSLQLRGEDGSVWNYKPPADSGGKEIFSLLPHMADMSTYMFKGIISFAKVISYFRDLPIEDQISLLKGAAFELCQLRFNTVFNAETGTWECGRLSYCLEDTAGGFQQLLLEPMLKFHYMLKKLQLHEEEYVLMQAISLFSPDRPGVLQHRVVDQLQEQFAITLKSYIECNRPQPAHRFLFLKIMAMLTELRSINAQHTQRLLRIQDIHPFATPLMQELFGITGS

[12] = target: T3, UDP-glucuronosyltransferase 1A1 (Homo sapiens, UniProt P22309); assay: Inhibition of UGT1A1 (unknown origin); assay type: ADME
T3 sequence (P22309 whole entry): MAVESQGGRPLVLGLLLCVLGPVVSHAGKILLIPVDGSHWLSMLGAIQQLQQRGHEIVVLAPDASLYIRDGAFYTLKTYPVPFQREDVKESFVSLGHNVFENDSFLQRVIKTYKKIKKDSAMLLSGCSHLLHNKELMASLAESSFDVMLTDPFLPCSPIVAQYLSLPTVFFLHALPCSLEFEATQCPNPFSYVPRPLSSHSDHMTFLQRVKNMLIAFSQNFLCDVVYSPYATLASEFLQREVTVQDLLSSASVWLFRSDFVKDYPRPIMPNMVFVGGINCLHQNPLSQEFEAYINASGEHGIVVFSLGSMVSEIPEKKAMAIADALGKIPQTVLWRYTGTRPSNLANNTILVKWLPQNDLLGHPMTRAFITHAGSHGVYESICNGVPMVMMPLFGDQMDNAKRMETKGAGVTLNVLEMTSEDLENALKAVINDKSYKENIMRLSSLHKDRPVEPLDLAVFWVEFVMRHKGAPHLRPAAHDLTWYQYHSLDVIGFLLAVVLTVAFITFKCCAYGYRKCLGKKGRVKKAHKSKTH

bioavailability [1]: 48% | fraction unbound [3]: 0.011 | INH [4]: > 50 µM | IC50 [6]: > 10000 nM | INH [7]: > 50 µM | IC50 [8]: 20000 nM | fraction unbound [9]: 0.016 | IC50 [10]: 257 nM | Emax [11]: 22% | IC50 [12]: 1100 nM
Compound: COc1ccc(-c2c(Nc3ccccn3)[nH]c3c(C4=CCCCC4)c(-c4ccccc4)nn3c2=O)cc1
inhibition in vivo at 10 mg/kg [2]: 36% | inhibition in vivo at 30 mg/kg [5]: 44.7%
